In test [1] the test system is Mus musculus. Put plainly: Evaluated in vivo for their ability to decrease plasma glucose levels in diabetic C57BL/KsJ db/db mouse at a dose 100 mg/kg/day.,*p indicates <0.05. Type of test: functional. In outline:
(§1)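 Mice dosed orally once daily for 4 days; plasma glucose and insulin measured and expressed as percent change versus a vehicle-treated group (mean ± SE, 4-6 mice/group). NS is generally less than -15% change. Significance is versus vehicle-treated mice.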

Test [2] concerns the target T1, Tyrosine-protein phosphatase non-receptor type 1 (Mus musculus) (UniProt P35821).
T1 sequence (whole entry): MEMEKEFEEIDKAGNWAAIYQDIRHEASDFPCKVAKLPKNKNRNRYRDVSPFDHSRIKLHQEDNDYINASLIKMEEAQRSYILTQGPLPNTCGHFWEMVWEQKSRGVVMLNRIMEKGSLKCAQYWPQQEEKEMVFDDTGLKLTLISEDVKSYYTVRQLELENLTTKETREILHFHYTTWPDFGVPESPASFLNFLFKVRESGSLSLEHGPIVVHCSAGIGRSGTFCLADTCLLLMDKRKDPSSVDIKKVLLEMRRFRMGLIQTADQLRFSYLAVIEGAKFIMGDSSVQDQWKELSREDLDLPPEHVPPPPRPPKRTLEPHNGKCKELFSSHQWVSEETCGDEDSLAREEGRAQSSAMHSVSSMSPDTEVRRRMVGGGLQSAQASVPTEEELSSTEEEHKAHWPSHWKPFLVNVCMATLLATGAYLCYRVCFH
The experiment in a line: In vivo ability to decrease plasma glucose levels in diabetic C57BL/KsJ ob/ob mouse at a dose 100 mg/kg/day. Type of test: functional, organism-based. In outline: (§2)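 Diabetic db/db or ob/ob mice dosed orally once daily for 4 days. Plasma glucose and insulin reported as percent change from a vehicle-treated group. 4-6 mice per group. Significance set at p < 0.05 or p < 0.01 versus vehicle; NS means generally less than -15% change.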

For test [3], the target named is T2, Tyrosine-protein phosphatase non-receptor type 1 (Rattus norvegicus) (UniProt P20417).
T2 sequence (whole entry): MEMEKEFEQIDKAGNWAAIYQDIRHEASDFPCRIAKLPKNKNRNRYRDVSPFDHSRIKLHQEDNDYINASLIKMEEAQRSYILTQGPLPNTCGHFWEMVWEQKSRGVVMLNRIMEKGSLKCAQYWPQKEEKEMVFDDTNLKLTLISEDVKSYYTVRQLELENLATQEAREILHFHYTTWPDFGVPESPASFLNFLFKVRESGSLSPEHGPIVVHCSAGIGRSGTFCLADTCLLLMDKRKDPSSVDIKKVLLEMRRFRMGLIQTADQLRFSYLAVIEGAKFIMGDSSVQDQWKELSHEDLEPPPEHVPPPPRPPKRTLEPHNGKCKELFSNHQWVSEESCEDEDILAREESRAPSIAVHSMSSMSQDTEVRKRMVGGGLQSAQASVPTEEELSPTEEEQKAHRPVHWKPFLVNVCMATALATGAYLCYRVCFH
The experiment in a line: Inhibition of PTPase (PTP1B) activity in rat hepatic membrane at 50 uM concentration, using pNPP as the substrate. The following applies: Liver. Type of test: cell membranes. In outline:
(§3)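 Liver membranes from male Sprague-Dawley rats (100-150 g), about 30 µg protein per well. Preincubated 10 min at 37 °C with compound in 1.25% DMSO in 50 mM HEPES pH 7.4. Then 6.33 mM pNPP for 30 min at 37 °C, stopped with NaOH. p-Nitrophenol read at 410 nm. Run in triplicate. Reported as percent of untreated control.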

The target of test [4] is T3, Tyrosine-protein phosphatase non-receptor type 1 (Rattus norvegicus, UniProt P20417).
T3 sequence (P20417 whole entry): T2 sequence (whole entry)
Put plainly: Inhibition of PTPase activity using recombinant r-PTP1B and IR-triphosphopeptide as substrate; ND is no data. In outline:
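Rat recombinant PTP1B in 33 mM TRIS-HCl, 2 mM EDTA, 50 mM β-mercaptoethanol, pH 7.4 (about 1000-2000 nmol/min/mg). Preincubated 10 min at 37 °C with or without compound in HEPES buffer pH 7.4. Released phosphate read by malachite green-ammonium molybdate at 650 nm against a phosphate standard. Quadruplicates. IC50 by four-parameter logistic fit.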

The target of test [5] is T1, Tyrosine-protein phosphatase non-receptor type 1 (Mus musculus). Put plainly: Ability to decrease plasma insulin levels in mouse at a dose 100 mg/kg/day. In kind it is functional, organism-based. In outline: as §2
The subject of test [6] is Mus musculus. Put plainly: Evaluated in vivo for their ability to decrease plasma glucose levels in diabetic C57BL/KsJ db/db mouse at a dose 100 mg/kg/day; NS is non significant. In kind it is functional, organism-based. In a few lines:
as §2

Test [7] deals with T3, Tyrosine-protein phosphatase non-receptor type 1. Put plainly: Inhibition of PTPase activity using recombinant Protein-tyrosine phosphatase 1B and IR-triphosphopeptide as substrate; ND is no data.
Test [8] concerns the target T2, Tyrosine-protein phosphatase non-receptor type 1 (Rattus norvegicus). Put plainly: Inhibition of Protein-tyrosine phosphatase 1B activity in rat hepatic membrane at a concentration of 50 uM using pNPP as the substrate. In kind it is cell membranes. The following applies: Liver. In outline:
as §3

Test [9] concerns Mus musculus. Put plainly: Evaluated for their ability to decrease plasma insulin levels in mouse at a dose 100 mg/kg/day.([…]). Type of test: functional. In a few lines: as §2
The subject of test [10] is Mus musculus. The experiment in a line: Evaluated in vivo for their ability to decrease plasma glucose levels in diabetic C57BL/KsJ db/db mouse at a dose 100 mg/kg/day.([…]). Type of test: functional. In a few lines: as §2
The target of test [11] is T2, Tyrosine-protein phosphatase non-receptor type 1 (Rattus norvegicus). The experiment in a line: IC50 for PTPase activity, recombinant r-PTP1B as the enzyme .
In test [12] the test system is Mus musculus. Put plainly: Evaluated in vivo for their ability to decrease plasma glucose levels in diabetic C57BL/KsJ ob/ob mouse at a dose 100 mg/kg/day, **p indicates <0.01. Type of test: functional. In a few lines:
as §1

Test [13] relates to Mus musculus. Put plainly: Evaluated in vivo for their ability to decrease plasma glucose levels in diabetic C57BL/KsJ db/db mouse at a dose 100 mg/kg/day, *p indicates <0.05. In kind it is functional. In outline: as §1
Test [14] relates to Mus musculus. The experiment in a line: Evaluated for their ability to decrease plasma insulin levels in mouse at a dose 100 mg/kg/day, **p indicates <0.01. In kind it is functional. In outline:
as §2

Test [15] concerns Mus musculus. Put plainly: Evaluated for their ability to decrease plasma insulin levels in mouse at a dose 100 mg/kg/day,**p indicates <0.01. Type of test: functional. In a few lines: as §1
Test [16] relates to Mus musculus. Put plainly: Evaluated in vivo for their ability to decrease plasma glucose levels in diabetic C57BL/KsJ db/db mouse at a dose 100 mg/kg/day. *p indicates <0.05. Type of test: functional. In outline:
as §1

The target of test [17] is T2, Tyrosine-protein phosphatase non-receptor type 1 (Rattus norvegicus). Put plainly: Inhibition of PTPase activity using recombinant r-PTP1B as the enzyme and IR-triphosphopeptide as substrate at 10 uM. In outline: (§4)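 Recombinant rat PTP1B (human 321-aa form assayed the same way), activity about 1000-2000 nmol/min/mg, preincubated with compound for 10 min at 37 °C in HEPES pH 7.4. The reaction is started with 50 µM triphosphorylated insulin receptor 1142-1153 dodecapeptide and run 30 min at 37 °C. Released phosphate read by malachite green-molybdate at 650 nm, in quadruplicate. Result is percent inhibition versus control.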

Test [18] has as its system Mus musculus. Put plainly: Evaluated for their ability to decrease plasma insulin levels in mouse at a dose 100 mg/kg/day; **p indicates <0.01. In kind it is functional. In outline:
as §1

In test [19] the test system is Mus musculus. The experiment in a line: Evaluated in vivo for their ability to decrease plasma glucose levels in diabetic C57BL/KsJ ob/ob mouse at a dose 100 mg/kg/day; **p indicates <0.01. In kind it is functional. In a few lines:
as §1

The target in test [20] is T4, Tyrosine-protein phosphatase non-receptor type 1 (Homo sapiens) (UniProt P18031).
T4 sequence (whole entry): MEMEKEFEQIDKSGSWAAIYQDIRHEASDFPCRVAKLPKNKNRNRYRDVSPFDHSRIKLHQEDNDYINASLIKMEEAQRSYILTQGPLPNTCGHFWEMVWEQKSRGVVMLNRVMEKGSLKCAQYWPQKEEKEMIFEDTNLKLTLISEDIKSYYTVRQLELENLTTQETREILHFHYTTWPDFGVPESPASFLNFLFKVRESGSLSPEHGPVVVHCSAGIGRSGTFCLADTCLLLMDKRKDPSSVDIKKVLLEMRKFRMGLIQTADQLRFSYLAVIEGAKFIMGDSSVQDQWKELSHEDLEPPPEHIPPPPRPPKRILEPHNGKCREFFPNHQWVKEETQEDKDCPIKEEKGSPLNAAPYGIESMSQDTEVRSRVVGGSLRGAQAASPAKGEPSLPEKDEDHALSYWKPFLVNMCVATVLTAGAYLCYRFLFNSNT
Put plainly: % inhibition of PTPase activity, recombinant human Protein-tyrosine phosphatase 1B as the enzyme at a concentration 50 uM. In outline: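 Human recombinant PTP1B (321 aa form) dephosphorylating IR-triphosphopeptide (pY1146/1150/1151), 50 µM final. Run as for the rat enzyme: 10 min preincubation with compound at 37 °C, pH 7.4, then 30 min reaction at 37 °C. Phosphate read by malachite green-ammonium molybdate at 650 nm. Quadruplicates. IC50 by four-parameter logistic regression.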

Test [21] concerns the target T2, Tyrosine-protein phosphatase non-receptor type 1 (Rattus norvegicus). The experiment in a line: Inhibition of PTPase activity using recombinant Protein-tyrosine phosphatase 1B as the enzyme and IR-triphosphopeptide as substrate at 50 uM. In outline: as §4

Calls of active or inactive are those of the source. No cut-off for these calls is given here.

Results on six compounds are retold here after ChEMBL document CHEMBL1132971, “New azolidinediones as inhibitors of protein tyrosine phosphatase 1B with antihyperglycemic properties” (J Med Chem, 2000).

Usually inhibition stands for the change of the read-out against control, counted positive when it falls. By IC50 is commonly meant the concentration that gives 50% inhibition. Turning to `CC/C(=C\c1cccc(OCc2nc(-c3ccc(C(F)(F)F)cc3)oc2C)c1)n1oc(=O)[nH]c1=O`, the results for the Decrease (in the test on Mus musculus [1]; in test [2]; in [5]) were 24%, “Not significant” and “Not significant”, respectively. In [3], this compound gave an inhibition of 58%. Also, the IC50 result in test [4] is reported as “Not significant”.
Take `C/C(Cn1oc(=O)[nH]c1=O)=C(\C)c1cccc(OCc2nc(-c3ccc(C(F)(F)F)cc3)oc2C)c1`: the Decrease result in the test with Mus musculus [6] is “inactive”. For the same compound, the Decrease result in [2] and in [5] was “Not significant” in each case. For the same compound, the IC50 entry in test [7] is on record as “Not significant”. Besides, in [8], the inhibition was determined as 54%.
In the case of `Cc1oc(-c2ccc(C(F)(F)F)cc2)nc1COc1cccc(/C(I)=C/Cn2oc(=O)[nH]c2=O)c1`, the inhibition in test [3] was 51%. Further, the Decrease turned out to be 64% in the test on Mus musculus [9] and 38% in the test with Mus musculus [10]. In [11], the IC50 turned out to be 1.8 µM.
As for `C/C(=C\Cn1oc(=O)[nH]c1=O)c1cccc(OCc2nc(-c3ccccc3)oc2C)c1` (stereo in doubt; 67), the Decrease in the test with Mus musculus [12] was 30%; in the test on Mus musculus [13] it was 28%; with Mus musculus [14] it was 75%. For the same compound, in test [7], the IC50 result is “Not significant”.
`Cc1oc(-c2ccc(C(F)(F)F)cc2)nc1COc1cccc(C#CC(C)n2oc(=O)[nH]c2=O)c1` (centres undefined): the Decrease is on record as 91% in the test with Mus musculus [15], 30% in the test with Mus musculus [16] and 32% in the test on Mus musculus [12]. The inhibition in test [3] came out at 56%; in [17], 47%.
For `CCC/C(=C\Cn1oc(=O)[nH]c1=O)c1cccc(OCc2nc(-c3ccc(C(F)(F)F)cc3)oc2C)c1`, the Decrease with Mus musculus [18] came out at 82%; in the test on Mus musculus [16], 59%; in the test on Mus musculus [19], 58%. For the same compound, the inhibition in [20] was 1.9%; in test [21], 2%; in test [8], 58%.
